One experiment deals with Cannabinoid receptor 2 (Mus musculus, UniProt P47936). As to the kind of experiment: Displacement of [3H]CP-55940 from CB2 receptor in mouse spleen membrane. It is filed as cell membranes. The method, boiled down: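 CB2 sites are measured with membranes prepared from frozen mouse spleen. Binding is competition against tritiated CP-55,940, run in 96-well filter format, and IC50 values are taken from displacement. Filters are washed in buffer containing 0.5% BSA and counted by scintillation. Ki is the mean of three independent experiments, each run in duplicate.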
For orientation: Displacement assays read how much labelled ligand stays bound in the presence of the test substance.

In a further experiment the target is Cannabinoid receptor 1 (Rattus norvegicus, UniProt P20272). As to the kind of experiment: Displacement of [3H]CP-55940 from CB1 receptor in rat brain synaptosomal membrane. It is filed as cell membranes. The method in brief:
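Rat forebrain synaptosomal membranes prepared from frozen brains serve as CB1 source. Binding is competition against tritiated CP-55,940, run in 96-well filter format, and IC50 values are taken from displacement. Filters are washed in buffer containing 0.5% BSA and counted by scintillation. Ki is the mean of three independent experiments, each run in duplicate.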

The nature of experiment [1]: Selectivity for mouse CB2 receptor over rat CB1 receptor.

Cannabinoid receptor 1, sequence (P20272 whole entry): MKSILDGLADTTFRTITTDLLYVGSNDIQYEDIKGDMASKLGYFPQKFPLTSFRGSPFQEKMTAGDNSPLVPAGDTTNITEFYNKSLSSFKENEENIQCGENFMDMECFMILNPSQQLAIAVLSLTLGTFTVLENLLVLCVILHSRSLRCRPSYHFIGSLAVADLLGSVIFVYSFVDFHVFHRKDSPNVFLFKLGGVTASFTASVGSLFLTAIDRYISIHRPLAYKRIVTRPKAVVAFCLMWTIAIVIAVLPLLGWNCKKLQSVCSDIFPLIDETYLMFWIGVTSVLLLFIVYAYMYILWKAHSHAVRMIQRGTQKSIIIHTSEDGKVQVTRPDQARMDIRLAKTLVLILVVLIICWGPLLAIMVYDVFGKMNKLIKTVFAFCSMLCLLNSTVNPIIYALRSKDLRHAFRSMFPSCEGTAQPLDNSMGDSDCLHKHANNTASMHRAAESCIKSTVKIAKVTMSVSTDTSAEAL
Cannabinoid receptor 2, sequence (P47936 whole entry): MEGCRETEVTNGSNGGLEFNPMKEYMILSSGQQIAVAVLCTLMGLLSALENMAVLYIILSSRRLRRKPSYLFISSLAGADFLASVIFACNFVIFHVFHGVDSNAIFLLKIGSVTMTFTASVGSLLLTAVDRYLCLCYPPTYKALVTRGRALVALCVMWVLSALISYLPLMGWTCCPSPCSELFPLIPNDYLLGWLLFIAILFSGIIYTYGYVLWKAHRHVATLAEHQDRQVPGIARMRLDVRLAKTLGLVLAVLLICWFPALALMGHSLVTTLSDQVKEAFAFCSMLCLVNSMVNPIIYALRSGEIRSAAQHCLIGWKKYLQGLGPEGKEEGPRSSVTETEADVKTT

In the case of `CCCC/C=C\C1(c2cc(O)c3c(c2)OC(C)(C)[C@@H]2CC=C(C)C[C@@H]32)CCCC1` (relative stereo), the results for the Ki at Cannabinoid receptor 2 and on Cannabinoid receptor 1 were 1.8 nM and 0.72 nM, respectively.

On to `CCCCCCC1(c2cc(O)c3c(c2)OC(C)(C)[C@@H]2CC=C(C)C[C@@H]32)CCC1`, for which, in experiment [1], the Selectivity ratio is 8. Also, the Ki – broadly, the equilibrium dissociation constant of an inhibitor or competing ligand from its target – was 11.5 nM at Cannabinoid receptor 2 and 1.5 nM on Cannabinoid receptor 1.

Consider `CCCCCCCC1(c2cc(O)c3c(c2)OC(C)(C)[C@@H]2CC=C(C)C[C@@H]32)CCCC1`, for which the Ki was 45.5 nM at Cannabinoid receptor 2 and 9.9 nM at Cannabinoid receptor 1.

Take `CCCCCCCC1(c2cc(O)c3c(c2)OC(C)(C)[C@@H]2CC=C(C)C[C@@H]32)CCC1`: the Selectivity ratio in experiment [1] amounted to 20. The Ki on Cannabinoid receptor 2 was 52.3 nM; on Cannabinoid receptor 1 it was 2.7 nM.

As to `CCCC/C=C\C1(c2cc(O)c3c(c2)OC(C)(C)[C@@H]2CC=C(C)C[C@@H]32)CCC1`, the Ki on Cannabinoid receptor 2 worked out at 1.2 nM; on Cannabinoid receptor 1, 0.93 nM.

`CCCCCCCc1cc(O)c2c(c1)OC(C)(C)[C@@H]1CC=C(C)C[C@@H]21`: the values for the Ki at Cannabinoid receptor 2 and at Cannabinoid receptor 1 were 20.8 nM and 8.8 nM, respectively.

As to `CCCCCCCC1(c2cc(O)c3c(c2)OC(C)(C)[C@@H]2CC=C(C)C[C@@H]32)CCCCC1`, the Ki on Cannabinoid receptor 2 was 143 nM; on Cannabinoid receptor 1, 13.6 nM.

As to `CCCCCCCC1(c2cc(O)c3c(c2)OC(C)(C)[C@@H]2CC=C(C)C[C@@H]32)CC1` (relative stereo), the figures for the Ki on Cannabinoid receptor 2 and on Cannabinoid receptor 1 were 4.2 nM and 0.48 nM, respectively.

`CCCC/C=C\C1(c2cc(O)c3c(c2)OC(C)(C)[C@@H]2CC=C(C)C[C@@H]32)CC1`: the Ki at Cannabinoid receptor 2 came out at 1.7 nM; at Cannabinoid receptor 1, 1.5 nM.

As for `CCCC/C=C\C1(c2cc(O)c3c(c2)OC(C)(C)[C@@H]2CC=C(C)C[C@@H]32)CCCCC1`, the Ki came out at 4.9 nM on Cannabinoid receptor 2 and 3.9 nM at Cannabinoid receptor 1.

Take `CCCCCCC1(c2cc(O)c3c(c2)OC(C)(C)[C@@H]2CC=C(C)C[C@@H]32)CCCCC1`: the Ki on Cannabinoid receptor 2 worked out at 23.5 nM; at Cannabinoid receptor 1, 18.4 nM.

These data come from ChEMBL document CHEMBL1148743, “C1'-cycloalkyl side chain pharmacophore in tetrahydrocannabinols” (J Med Chem, 2007).
